# Experimental data taken from ChEMBL document CHEMBL4715779, “In vivo effective dibenzo[b,d]furan-1-yl-thiazoles as novel PDE-4 inhibitors” (Bioorg Med Chem, 2016).
# Assays:
# [1] = biological target: T1, 3',5'-cyclic-AMP phosphodiesterase 4B (Homo sapiens, UniProt Q07343); experiment: Inhibition of human PDE4B using [3H]cAMP as substrate at 100 nM incubated for 5 mins followed by substrate addition and measured after 10 mins by scintillation proximity assay relative to control; details: time 15.0 min
# How it was run: (§1)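 Purified human PDE-4B2 in 50 mM Tris pH 7.4, 8.3 mM Mg2+, 1% DMSO final, enzyme converting 10–20% of substrate; 5 min pre-incubation at 37 °C, then 0.5 µM cAMP with ~50,000 cpm [3H]-cAMP for 10 min; stopped with yttrium silicate SPA beads containing 18 mM ZnSO4, read after >30 min settling. Background = no enzyme; IC50 from 8–10-point 4-parameter fit.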
# [2] = biological target: T1, 3',5'-cyclic-AMP phosphodiesterase 4B; experiment: Inhibition of human PDE4B using [3H]CAMP as substrate at 1000 nM incubated for 5 mins followed by substrate addition and measured after 10 mins by scintillation proximity assay relative to control; details: time 15.0 min; how it was run: as §1
# [3] = biological target: T1, 3',5'-cyclic-AMP phosphodiesterase 4B; experiment: Inhibition of human PDE4B using [3H]cAMP as substrate incubated for 5 mins followed by substrate addition and measured after 10 mins by scintillation proximity assay; how it was run: as §1
# [4] = Inhibition of PDE-4 in human PBMC assessed as LPS-induced TNFalpha production incubated for 15 mins followed by LPS stimulation and measured after 18 hrs by ELISA relative to control
# How it was run: (§2)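 PBMC isolated from healthy volunteers' blood in cell preparation tubes, suspended in RPMI; 0.5 million cells/well pre-incubated with compound 15 min at 37 °C, then stimulated with E. coli LPS (B4) 1 µg/mL for 18 h at 37 °C, 5% CO2; medium TNF-α measured by ELISA.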
# Mus musculus [5] = experiment: Antiinflammatory activity in Swiss albino mouse model of LPS-induced sepsis assessed as reduction in TNFalpha production at 10 mg/kg, po administered 30 mins before LPS stimulation and measured after 90 min by ELISA relative to control; format: functional; details: 2 h, time 120 min
# How it was run: (§3)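 Female Swiss albino mice fasted 20 h with water, dosed orally in 0.5% Tween 80/0.25% CMC sodium; vehicle-only controls. 500 µg E. coli LPS (B4) in PBS i.p. 30 min later; retro-orbital bleed 90 min post-LPS, blood held overnight at 4 °C, serum TNF-α by mouse ELISA; % inhibition.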
# PBMC [6] = experiment: Inhibition of PDE-4 in human PBMC assessed as LPS-induced TNFalpha production at 1000 nM incubated for 15 mins followed by LPS stimulation and measured after 18 hrs by ELISA relative to control; details: time 1095.0 min; how it was run: as §2
# Rattus norvegicus [7] = experiment: Antiinflammatory activity in Sprague-Dawley rat model of LPS-induced COPD and asthma assessed as reduction in total cell count in BALF at 10 mg/kg, po administered 30 mins before LPS stimulation and measured after 6 hrs relative to control; format: functional; details: time 6.5 hrs
# Mus musculus [8] = experiment: Antiinflammatory activity in Swiss albino mouse model of LPS-induced sepsis assessed as reduction in TNFalpha production at 3 mg/kg, po administered 30 mins before LPS stimulation and measured after 90 min by ELISA relative to control; format: functional; details: 2 h, time 120 min; how it was run: as §3
# Rattus norvegicus [9] = experiment: Antiinflammatory activity in Sprague-Dawley rat model of LPS-induced COPD and asthma assessed as reduction in neutrophil influx in BALF at 10 mg/kg, po administered 30 mins before LPS stimulation and measured after 6 hrs relative to control; format: functional; details: time 6.5 hrs
# PBMC [10] = experiment: Inhibition of PDE-4 in human PBMC assessed as LPS-induced TNFalpha production at 100 nM incubated for 15 mins followed by LPS stimulation and measured after 18 hrs by ELISA relative to control; details: time 1095.0 min; how it was run: as §2
# Rattus norvegicus [11] = experiment: Antiinflammatory activity in Sprague-Dawley rat model of LPS-induced COPD and asthma assessed as reduction in neutrophil influx in BALF at 5 mg/kg, po administered 30 mins before LPS stimulation and measured after 6 hrs relative to control; format: functional; details: time 6.5 hrs
# Mus musculus [12] = experiment: Antiinflammatory activity in Swiss albino mouse model of LPS-induced sepsis assessed as reduction in TNFalpha production at 1 mg/kg, po administered 30 mins before LPS stimulation and measured after 90 min by ELISA relative to control; format: functional; details: 2 h, time 120 min; how it was run: as §3
# T1 sequence (Q07343 whole entry): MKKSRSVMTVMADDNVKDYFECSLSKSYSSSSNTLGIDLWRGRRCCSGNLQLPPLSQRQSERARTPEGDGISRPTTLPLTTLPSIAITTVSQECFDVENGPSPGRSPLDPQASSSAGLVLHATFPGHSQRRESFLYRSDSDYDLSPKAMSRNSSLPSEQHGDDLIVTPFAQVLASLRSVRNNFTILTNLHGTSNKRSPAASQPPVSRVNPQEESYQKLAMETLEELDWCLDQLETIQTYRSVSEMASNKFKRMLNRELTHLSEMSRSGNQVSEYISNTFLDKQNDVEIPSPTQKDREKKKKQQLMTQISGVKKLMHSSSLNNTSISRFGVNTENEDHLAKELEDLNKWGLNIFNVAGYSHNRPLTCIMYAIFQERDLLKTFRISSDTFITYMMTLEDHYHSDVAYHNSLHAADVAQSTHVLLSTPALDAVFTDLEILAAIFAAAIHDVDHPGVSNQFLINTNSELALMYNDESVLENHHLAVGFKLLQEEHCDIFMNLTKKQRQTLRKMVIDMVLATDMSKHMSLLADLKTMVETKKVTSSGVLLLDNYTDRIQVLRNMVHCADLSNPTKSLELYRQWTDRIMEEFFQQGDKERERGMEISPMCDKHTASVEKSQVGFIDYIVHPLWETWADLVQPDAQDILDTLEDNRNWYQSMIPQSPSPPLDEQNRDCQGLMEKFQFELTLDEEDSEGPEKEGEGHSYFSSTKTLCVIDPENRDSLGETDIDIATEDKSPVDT
SMILES,inhibition [1],inhibition [2],inhibition (PBMC [6]),inhibition (PBMC [10]),further results
COc1ccc(-c2nc(C(=O)N3CCN(c4ccccn4)CC3)cs2)c2c1oc1ccccc12,21.9%,52.9%,,,
COc1ccc(-c2nc(C(=O)Nc3c(Cl)cncc3Cl)cs2)c2c1oc1ccccc12,70.3%,92%,34.2%,,IC50 [3]: 48.4 nM; IC50 [4]: 1750 nM; inhibition in vivo at 10 mg/kg (Mus musculus [5]): 37.8%
COc1ccc(-c2nc(CCC(=O)Nc3c(Cl)cncc3Cl)cs2)c2c1oc1ccccc12,8.9%,38.5%,,,
O=C(Nc1c(Cl)cncc1Cl)c1ccc(OC(F)F)c(OCC2CC2)c1 [ROFLUMILAST],,,,,inhibition in vivo at 10 mg/kg (Rattus norvegicus [7]): 73.2%; IC50 [4]: 4.3 nM; inhibition in vivo at 3 mg/kg (Mus musculus [8]): 59.2%; inhibition in vivo at 10 mg/kg (Rattus norvegicus [9]): 73.2%
COc1ccc(-c2nc(C(=O)NC3CCCC3)c(C)s2)c2c1oc1ccccc12,1.6%,,39.1%,21.9%,
COc1ccc(-c2nc(C(N)=O)cs2)c2c1oc1ccccc12,15.4%,43.8%,69.8%,35.5%,IC50 [4]: 386 nM
CCOC(=O)c1cccc(-c2csc(-c3ccc(OC)c4oc5ccccc5c34)n2)n1,5.8%,15.6%,,,
COc1ccc(-c2nc(-c3cccc(C(=O)O)n3)cs2)c2c1oc1ccccc12,18.2%,26.4%,,,
O=C(NC1CCC(O)CC1)c1csc(-c2ccc(OC(F)F)c3oc4ccc(C(F)(F)F)cc4c23)n1 (configuration not stated),51.5%,,,17.2%,
CC(=O)Nc1ccc2oc3c(OC(F)F)ccc(-c4nc(C(=O)NC5CCC(O)CC5)cs4)c3c2c1 (configuration not stated),69%,,91.9%,83.4%,IC50 [3]: 40.4 nM; IC50 [4]: 39.6 nM; inhibition in vivo at 5 mg/kg (Rattus norvegicus [11]): 35.7%; inhibition in vivo at 10 mg/kg (Rattus norvegicus [9]): 51.2%
COc1ccc(-c2nc(C(=O)O)cs2)c2c1oc1ccccc12,36%,80.4%,,,
COc1ccc(-c2nc(C(=O)N3CCN(c4ncccn4)CC3)cs2)c2c1oc1ccccc12,25.8%,59.3%,,,
CS(=O)(=O)Nc1ccc2oc3c(OC(F)F)ccc(-c4nc(C(=O)NC5CCC(O)CC5)cs4)c3c2c1 (configuration not stated),67%,,97.8%,78.6%,IC50 [3]: 31.4 nM; IC50 [4]: 18.4 nM
CCNC(=O)c1nc(-c2ccc(OC)c3oc4ccccc4c23)sc1C,24.6%,,23.8%,9.9%,
Cc1sc(-c2ccc(OC(F)F)c3oc4ccc(NS(C)(=O)=O)cc4c23)nc1C(=O)NC1CCC(O)CC1 (configuration not stated),67.6%,,92.8%,61.8%,IC50 [3]: 24.7 nM; IC50 [4]: 54.4 nM; inhibition in vivo at 10 mg/kg (Rattus norvegicus [9]): 19.3%
COc1ccc(-c2nc(C(=O)NN3CCOCC3)cs2)c2c1oc1ccccc12,39.6%,,22%,,
COc1ccc(-c2nc(C(=O)Nc3ccc(Cl)cc3)cs2)c2c1oc1ccccc12,1.2%,5.2%,15.8%,2.98%,
COc1ccc(-c2nc(-c3ccc(C#N)cc3)cs2)c2c1oc1ccccc12,5.2%,15.8%,,,

SMILES,inhibition [1],inhibition [2],inhibition (PBMC [6]),inhibition (PBMC [10]),further results
COc1ccc(-c2nc(C(=O)NC3CCC(O)CC3)cs2)c2c1oc1ccccc12 (configuration not stated),71.8%,,,63.2%,IC50 [3]: 49.5 nM; IC50 [4]: 37.7 nM; inhibition in vivo at 10 mg/kg (Mus musculus [5]): 46.7%
CC(=O)Nc1ccc2oc3c(OC(F)F)ccc(-c4nc(C(=O)O)cs4)c3c2c1,56.5%,,,15.5%,
O=C(c1csc(-c2ccc(OC(F)F)c3oc4ccc(C(F)(F)F)cc4c23)n1)N1CCC(O)CC1,27.4%,,,14%,
O=C(NCC(F)(F)F)c1csc(-c2ccc(OC(F)F)c3oc4ccccc4c23)n1,,,31.9%,26.7%,
CONC(=O)c1csc(-c2ccc(OC(F)F)c3oc4ccccc4c23)n1,35.7%,,,8.5%,inhibition in vivo at 10 mg/kg (Mus musculus [5]): 40.7%
COc1ccc(-c2nc(C(=O)Nc3ccccc3)cs2)c2c1oc1ccccc12,2.4%,7.4%,,,
CONC(=O)c1nc(-c2ccc(OC(F)F)c3oc4ccc(NS(C)(=O)=O)cc4c23)sc1C,81.2%,,,35.4%,
CS(=O)(=O)Nc1ccc2oc3c(OC(F)F)ccc(C(=O)Nc4c(Cl)cncc4Cl)c3c2c1 [OGLEMILAST],,,,,inhibition in vivo at 10 mg/kg (Mus musculus [5]): 72.5%; inhibition in vivo at 1 mg/kg (Mus musculus [12]): 53.9%
COc1ccc(-c2nc(C(=O)Nc3c(Cl)cncc3Cl)c(C)s2)c2c1oc1ccccc12,11.1%,,9.9%,0.9%,
COc1ccc(-c2csc(-c3ccc(OC)c4oc5ccccc5c34)n2)cc1,19.4%,41.5%,,,
Cc1sc(-c2ccc(OC(F)F)c3oc4ccc(NS(C)(=O)=O)cc4c23)nc1C(=O)O,62.6%,,,,
COc1ccc(-c2nc(C(=O)NC3CCC(O)CC3)c(C)s2)c2c1oc1ccccc12 (configuration not stated),62.6%,,103%,82.7%,IC50 [3]: 43.8 nM; IC50 [4]: 27.7 nM
O=C(Nc1c(Cl)cncc1Cl)c1csc(-c2ccc(OC(F)F)c3oc4ccccc4c23)n1,42.3%,88.6%,28.3%,14.5%,IC50 [3]: 127 nM; IC50 [4]: 2210 nM
COc1ccc(-c2nc(CC(=O)Nc3c(Cl)cncc3Cl)cs2)c2c1oc1ccccc12,32.7%,87.8%,,,
CCOc1cc([C@@H](CS(C)(=O)=O)N2C(=O)c3cccc(NC(C)=O)c3C2=O)ccc1OC,,,,,IC50 [4]: 77 nM
O=C(O)c1csc(-c2ccc(OC(F)F)c3oc4ccc(C(F)(F)F)cc4c23)n1,59.3%,,,4.2%,
CS(=O)(=O)Nc1ccc2oc3c(OC(F)F)ccc(-c4nc(C(=O)Nc5c(Cl)cncc5Cl)cs4)c3c2c1,43.4%,,,25.1%,
CCOC(=O)c1csc(-c2ccc(OC)c3oc4ccccc4c23)n1,17.6%,24.4%,,,
